# In ChEMBL document CHEMBL2177092, “Phosphoramidate ProTides of the anticancer agent FUDR successfully deliver the preformed bioactive monophosphate in cells and confer advantage over the parent nucleoside” (J Med Chem, 2011):
# System: L1210
# Experiment: Ratio of IC50 for Mycoplasma hyorhinis-infected mouse L1210 cells to IC50 for mouse L1210/0 cells after 48 hrs by cell counting
# Type: functional
# Details: not given
# Method in brief: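 Murine L1210/0 cells were compared with L1210/TK cells, selected for resistance to 5-bromo-2'-dUrd, and with L1210.Hyor cells, chronically infected with Mycoplasma hyorhinis. Cells were grown in DMEM with 10% FBS, 10 mM Hepes and 1 mM pyruvate at 37 °C and 5% CO2, then seeded at 60 000 cells/well with compound. They were Coulter-counted after 48 h. […] Mean of 2–4 experiments.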
row,SMILES,Ratio IC50
1,CCCCCOC(=O)[C@@H](NP(=O)(OC[C@H]1O[C@@H](n2cc(F)c(=O)[nH]c2=O)C[C@@H]1O)Oc1cccc2ccccc12)[C@@H](C)CC (mixture of isomers),1.67
2,CCCCCCOC(=O)[C@H](C)NP(=O)(OC[C@H]1O[C@@H](n2cc(F)c(=O)[nH]c2=O)C[C@@H]1O)Oc1cccc2ccccc12 (mixture of isomers),0.69
3,C[C@H](NP(=O)(OC[C@H]1O[C@@H](n2cc(F)c(=O)[nH]c2=O)C[C@@H]1O)Oc1cccc2ccccc12)C(=O)OC1CCOCC1 (mixture of isomers),11.7
4,CCOC(=O)[C@@H](NP(=O)(OC[C@H]1O[C@@H](n2cc(F)c(=O)[nH]c2=O)C[C@@H]1O)Oc1ccccc1)C(C)C (mixture of isomers),22
5,C[C@H](NP(=O)(OC[C@H]1O[C@@H](n2cc(F)c(=O)[nH]c2=O)C[C@@H]1O)Oc1cccc2ccccc12)C(=O)OCC1CC1 (mixture of isomers),2.2
6,C[C@H](NP(=O)(OC[C@H]1O[C@@H](n2cc(F)c(=O)[nH]c2=O)C[C@@H]1O)Oc1cccc2ccccc12)C(=O)OC1CCCC1 (mixture of isomers),1.5

# System: L1210
# Experiment: Cytostatic activity against Mycoplasma hyorhinis-infected mouse L1210 cells after 48 hrs by cell counting
# Type: functional, cell-based
# Details: L1210, 48 h
# Method in brief: (§1)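 Suspension leukemia cells in DMEM with 10% FBS, 10 mM Hepes and 1 mM sodium pyruvate at 37 °C under 5% CO2. Seeded at 60 000 cells/well with graded compound levels. Grown 48 h (L1210) or 72 h (CEM), then counted by Coulter counter. Mean ± SD of two to four independent experiments.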
row,SMILES,IC50 [nM]
1,CCCCCOC(=O)[C@@H](NP(=O)(OC[C@H]1O[C@@H](n2cc(F)c(=O)[nH]c2=O)C[C@@H]1O)Oc1cccc2ccccc12)[C@@H](C)CC (mixture of isomers),700
2,CCCCCCOC(=O)[C@H](C)NP(=O)(OC[C@H]1O[C@@H](n2cc(F)c(=O)[nH]c2=O)C[C@@H]1O)Oc1cccc2ccccc12 (mixture of isomers),2.2
3,C[C@H](NP(=O)(OC[C@H]1O[C@@H](n2cc(F)c(=O)[nH]c2=O)C[C@@H]1O)Oc1cccc2ccccc12)C(=O)OC1CCOCC1 (mixture of isomers),480
4,CCOC(=O)[C@@H](NP(=O)(OC[C@H]1O[C@@H](n2cc(F)c(=O)[nH]c2=O)C[C@@H]1O)Oc1ccccc1)C(C)C (mixture of isomers),4400
5,C[C@H](NP(=O)(OC[C@H]1O[C@@H](n2cc(F)c(=O)[nH]c2=O)C[C@@H]1O)Oc1cccc2ccccc12)C(=O)OCC1CC1 (mixture of isomers),31
6,C[C@H](NP(=O)(OC[C@H]1O[C@@H](n2cc(F)c(=O)[nH]c2=O)C[C@@H]1O)Oc1cccc2ccccc12)C(=O)OC1CCCC1 (mixture of isomers),24

# System: HeLa
# Experiment: Cytostatic activity against human HeLa cells […] by cell counting
# Type: functional, cell-based
# Details: not given
row,SMILES,IC50 [nM]
1,CCCCCOC(=O)[C@@H](NP(=O)(OC[C@H]1O[C@@H](n2cc(F)c(=O)[nH]c2=O)C[C@@H]1O)Oc1cccc2ccccc12)[C@@H](C)CC (mixture of isomers),300
2,CCCCCCOC(=O)[C@H](C)NP(=O)(OC[C@H]1O[C@@H](n2cc(F)c(=O)[nH]c2=O)C[C@@H]1O)Oc1cccc2ccccc12 (mixture of isomers),39
3,C[C@H](NP(=O)(OC[C@H]1O[C@@H](n2cc(F)c(=O)[nH]c2=O)C[C@@H]1O)Oc1cccc2ccccc12)C(=O)OC1CCOCC1 (mixture of isomers),130
4,CCOC(=O)[C@@H](NP(=O)(OC[C@H]1O[C@@H](n2cc(F)c(=O)[nH]c2=O)C[C@@H]1O)Oc1ccccc1)C(C)C (mixture of isomers),1200
5,C[C@H](NP(=O)(OC[C@H]1O[C@@H](n2cc(F)c(=O)[nH]c2=O)C[C@@H]1O)Oc1cccc2ccccc12)C(=O)OCC1CC1 (mixture of isomers),68
6,C[C@H](NP(=O)(OC[C@H]1O[C@@H](n2cc(F)c(=O)[nH]c2=O)C[C@@H]1O)Oc1cccc2ccccc12)C(=O)OC1CCCC1 (mixture of isomers),71

# System: HeLa
# Experiment: Cytostatic activity against thymidine-kinase deficient human HeLa cells […]
# Type: functional, cell-based
# Details: not given
row,SMILES,IC50 [nM]
1,CCCCCOC(=O)[C@@H](NP(=O)(OC[C@H]1O[C@@H](n2cc(F)c(=O)[nH]c2=O)C[C@@H]1O)Oc1cccc2ccccc12)[C@@H](C)CC (mixture of isomers),11000
2,CCCCCCOC(=O)[C@H](C)NP(=O)(OC[C@H]1O[C@@H](n2cc(F)c(=O)[nH]c2=O)C[C@@H]1O)Oc1cccc2ccccc12 (mixture of isomers),1800
3,C[C@H](NP(=O)(OC[C@H]1O[C@@H](n2cc(F)c(=O)[nH]c2=O)C[C@@H]1O)Oc1cccc2ccccc12)C(=O)OC1CCOCC1 (mixture of isomers),15000
4,CCOC(=O)[C@@H](NP(=O)(OC[C@H]1O[C@@H](n2cc(F)c(=O)[nH]c2=O)C[C@@H]1O)Oc1ccccc1)C(C)C (mixture of isomers),27000
5,C[C@H](NP(=O)(OC[C@H]1O[C@@H](n2cc(F)c(=O)[nH]c2=O)C[C@@H]1O)Oc1cccc2ccccc12)C(=O)OCC1CC1 (mixture of isomers),1400
6,C[C@H](NP(=O)(OC[C@H]1O[C@@H](n2cc(F)c(=O)[nH]c2=O)C[C@@H]1O)Oc1cccc2ccccc12)C(=O)OC1CCCC1 (mixture of isomers),2200

# System: CCRF-CEM
# Experiment: Cytostatic activity against thymidine-kinase deficient human CEM cells after 72 hrs by cell counting
# Type: functional, cell-based
# Details: not given
# Method in brief: as §1
row,SMILES,IC50 [nM]
1,CCCCCOC(=O)[C@@H](NP(=O)(OC[C@H]1O[C@@H](n2cc(F)c(=O)[nH]c2=O)C[C@@H]1O)Oc1cccc2ccccc12)[C@@H](C)CC (mixture of isomers),17000
2,CCCCCCOC(=O)[C@H](C)NP(=O)(OC[C@H]1O[C@@H](n2cc(F)c(=O)[nH]c2=O)C[C@@H]1O)Oc1cccc2ccccc12 (mixture of isomers),650
3,C[C@H](NP(=O)(OC[C@H]1O[C@@H](n2cc(F)c(=O)[nH]c2=O)C[C@@H]1O)Oc1cccc2ccccc12)C(=O)OC1CCOCC1 (mixture of isomers),43000
4,CCOC(=O)[C@@H](NP(=O)(OC[C@H]1O[C@@H](n2cc(F)c(=O)[nH]c2=O)C[C@@H]1O)Oc1ccccc1)C(C)C (mixture of isomers),> 250000
5,C[C@H](NP(=O)(OC[C@H]1O[C@@H](n2cc(F)c(=O)[nH]c2=O)C[C@@H]1O)Oc1cccc2ccccc12)C(=O)OCC1CC1 (mixture of isomers),1100
6,C[C@H](NP(=O)(OC[C@H]1O[C@@H](n2cc(F)c(=O)[nH]c2=O)C[C@@H]1O)Oc1cccc2ccccc12)C(=O)OC1CCCC1 (mixture of isomers),920

# System: CCRF-CEM
# Experiment: Cytostatic activity against human CEM/0 cells after 72 hrs by cell counting
# Type: functional, cell-based
# Details: not given
# Method in brief: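 Suspension leukemia cells in DMEM with 10% FBS, 10 mM Hepes and 1 mM sodium pyruvate at 37 °C under 5% CO2. Seeded at 60 000 cells/well with graded compound levels. Grown 48 h (L1210) or 72 h (CEM), then counted by Coulter counter. […] Mean ± SD of two to four independent experiments.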
row,SMILES,IC50 [nM]
1,CCCCCOC(=O)[C@@H](NP(=O)(OC[C@H]1O[C@@H](n2cc(F)c(=O)[nH]c2=O)C[C@@H]1O)Oc1cccc2ccccc12)[C@@H](C)CC (mixture of isomers),460
2,CCCCCCOC(=O)[C@H](C)NP(=O)(OC[C@H]1O[C@@H](n2cc(F)c(=O)[nH]c2=O)C[C@@H]1O)Oc1cccc2ccccc12 (mixture of isomers),80
3,C[C@H](NP(=O)(OC[C@H]1O[C@@H](n2cc(F)c(=O)[nH]c2=O)C[C@@H]1O)Oc1cccc2ccccc12)C(=O)OC1CCOCC1 (mixture of isomers),110
4,CCOC(=O)[C@@H](NP(=O)(OC[C@H]1O[C@@H](n2cc(F)c(=O)[nH]c2=O)C[C@@H]1O)Oc1ccccc1)C(C)C (mixture of isomers),1000
5,C[C@H](NP(=O)(OC[C@H]1O[C@@H](n2cc(F)c(=O)[nH]c2=O)C[C@@H]1O)Oc1cccc2ccccc12)C(=O)OCC1CC1 (mixture of isomers),59
6,C[C@H](NP(=O)(OC[C@H]1O[C@@H](n2cc(F)c(=O)[nH]c2=O)C[C@@H]1O)Oc1cccc2ccccc12)C(=O)OC1CCCC1 (mixture of isomers),35

# System: not listed separately
# Experiment: Cytostatic activity against mouse L1210/0 cells after 48 hrs by cell counting
# Type: functional, cell-based
# Details: L1210/0, 48 h
# Method in brief: as §1
row,SMILES,IC50 [nM]
1,CCCCCOC(=O)[C@@H](NP(=O)(OC[C@H]1O[C@@H](n2cc(F)c(=O)[nH]c2=O)C[C@@H]1O)Oc1cccc2ccccc12)[C@@H](C)CC (mixture of isomers),420
2,CCCCCCOC(=O)[C@H](C)NP(=O)(OC[C@H]1O[C@@H](n2cc(F)c(=O)[nH]c2=O)C[C@@H]1O)Oc1cccc2ccccc12 (mixture of isomers),3.2
3,C[C@H](NP(=O)(OC[C@H]1O[C@@H](n2cc(F)c(=O)[nH]c2=O)C[C@@H]1O)Oc1cccc2ccccc12)C(=O)OC1CCOCC1 (mixture of isomers),41
4,CCOC(=O)[C@@H](NP(=O)(OC[C@H]1O[C@@H](n2cc(F)c(=O)[nH]c2=O)C[C@@H]1O)Oc1ccccc1)C(C)C (mixture of isomers),200
5,C[C@H](NP(=O)(OC[C@H]1O[C@@H](n2cc(F)c(=O)[nH]c2=O)C[C@@H]1O)Oc1cccc2ccccc12)C(=O)OCC1CC1 (mixture of isomers),14
6,C[C@H](NP(=O)(OC[C@H]1O[C@@H](n2cc(F)c(=O)[nH]c2=O)C[C@@H]1O)Oc1cccc2ccccc12)C(=O)OC1CCCC1 (mixture of isomers),16

# System: L1210
# Experiment: Cytostatic activity against thymidine-kinase deficient mouse L1210 cells after 48 hrs by cell counting
# Type: functional, cell-based
# Details: L1210, 48 h
# Method in brief: as §1
row,SMILES,IC50 [nM]
1,CCCCCOC(=O)[C@@H](NP(=O)(OC[C@H]1O[C@@H](n2cc(F)c(=O)[nH]c2=O)C[C@@H]1O)Oc1cccc2ccccc12)[C@@H](C)CC (mixture of isomers),12000
2,CCCCCCOC(=O)[C@H](C)NP(=O)(OC[C@H]1O[C@@H](n2cc(F)c(=O)[nH]c2=O)C[C@@H]1O)Oc1cccc2ccccc12 (mixture of isomers),76
3,C[C@H](NP(=O)(OC[C@H]1O[C@@H](n2cc(F)c(=O)[nH]c2=O)C[C@@H]1O)Oc1cccc2ccccc12)C(=O)OC1CCOCC1 (mixture of isomers),27000
4,CCOC(=O)[C@@H](NP(=O)(OC[C@H]1O[C@@H](n2cc(F)c(=O)[nH]c2=O)C[C@@H]1O)Oc1ccccc1)C(C)C (mixture of isomers),42000
5,C[C@H](NP(=O)(OC[C@H]1O[C@@H](n2cc(F)c(=O)[nH]c2=O)C[C@@H]1O)Oc1cccc2ccccc12)C(=O)OCC1CC1 (mixture of isomers),120
6,C[C@H](NP(=O)(OC[C@H]1O[C@@H](n2cc(F)c(=O)[nH]c2=O)C[C@@H]1O)Oc1cccc2ccccc12)C(=O)OC1CCCC1 (mixture of isomers),130
